How the values were obtained:
[1] = molecular target: T1, Apoptosis regulator Bcl-2 (Homo sapiens, UniProt P10415); test: Inhibition of 5-FAM-tagged Bid-BH3 peptide binding to Bcl2 (unknown origin) by fluorescence polarization assay
[2] = molecular target: T1, Apoptosis regulator Bcl-2; test: Potency index, ratio of Ki for WL276 to Ki for test compound for inhibition of 5-FAM-tagged Bid-BH3 peptide binding to Bcl2 (unknown origin) by fluorescence polarization assay
[3] = molecular target: T1, Apoptosis regulator Bcl-2; test: Potency index, ratio of Ki for UMI77 to Ki for test compound for inhibition of 5-FAM-tagged Bid-BH3 peptide binding to Bcl2 (unknown origin) by fluorescence polarization assay
[4] = molecular target: Bcl-2-like protein 1 (Homo sapiens, UniProt Q07817); test: Inhibition of 5-FAM-tagged Bid-BH3 peptide binding to Bcl-XL (unknown origin) by fluorescence polarization assay
Sequence of Bcl-2-like protein 1 (Q07817 whole entry): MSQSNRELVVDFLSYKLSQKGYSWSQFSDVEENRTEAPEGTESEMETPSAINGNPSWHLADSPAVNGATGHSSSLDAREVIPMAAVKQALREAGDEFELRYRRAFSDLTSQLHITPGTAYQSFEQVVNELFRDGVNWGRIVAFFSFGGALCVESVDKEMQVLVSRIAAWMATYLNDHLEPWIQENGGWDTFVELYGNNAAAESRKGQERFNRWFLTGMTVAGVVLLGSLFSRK
In short: (§1)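 Competitive fluorescence polarization in which compounds displace labelled Bid-BH3 peptide from the Bcl-2 family protein, read as a fall in mP. IC50 taken from mP versus concentration. Ki calculated from IC50, Kd, and the peptide and protein concentrations.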

[5] = molecular target: Induced myeloid leukemia cell differentiation protein Mcl-1 (Homo sapiens, UniProt Q07820); test: Inhibition of 5-FAM-tagged Bid-BH3 peptide binding to Mcl1 (unknown origin) by fluorescence polarization assay; in short: as §1
Sequence of Induced myeloid leukemia cell differentiation protein Mcl-1 (Q07820 whole entry): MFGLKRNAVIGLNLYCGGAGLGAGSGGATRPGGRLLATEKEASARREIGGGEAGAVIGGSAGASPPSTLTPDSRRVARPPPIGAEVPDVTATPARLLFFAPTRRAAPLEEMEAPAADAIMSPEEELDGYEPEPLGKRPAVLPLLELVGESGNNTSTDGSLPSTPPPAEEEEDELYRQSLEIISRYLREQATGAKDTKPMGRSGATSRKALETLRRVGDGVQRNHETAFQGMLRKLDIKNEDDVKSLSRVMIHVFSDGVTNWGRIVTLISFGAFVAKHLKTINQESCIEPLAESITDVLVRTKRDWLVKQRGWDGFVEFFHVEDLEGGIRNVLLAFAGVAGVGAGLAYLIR

[6] = test system: PC-3; test: Antiproliferative activity against human PC3 cells assessed as reduction in cell growth incubated for 48 hrs by MTT assay; assay type: functional, cell-based; conditions: PC-3, 48 h
In short: (§2)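 PC-3, Jurkat and K562 cells grown in RPMI 1640 with 10% FBS at 37°C, 5% CO2. Cells seeded at 2000-4000 per well and left 8 h before compound addition at a range of concentrations. Exposure 48 h, then 0.5% MTT solution for 4 h. Formazan dissolved in DMSO and absorbance read at 570 nm. IC50 derived from concentrations and inhibitory ratios.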

[7] = test system: Jurkat; test: Antiproliferative activity against human Jurkat cells assessed as reduction in cell growth incubated for 48 hrs by MTT assay; assay type: functional, cell-based; in short: as §2
[8] = test system: K562; test: Antiproliferative activity against human K562 cells assessed as reduction in cell growth incubated for 48 hrs by MTT assay; assay type: functional, cell-based; conditions: K562, 48 h; in short: as §2
[9] = test system: Jurkat; test: Induction of apoptosis in human Jurkat cells assessed as viable cells level at 20 uM incubated for 48 hrs by annexin-V/FITC and propidium iodide staining based flow cytometry (reference value: 86.5%); assay type: functional
[10] = test system: Jurkat; test: Induction of apoptosis in human Jurkat cells assessed as early apoptotic cells level at 20 uM incubated for 48 hrs by annexin-V/FITC and propidium iodide staining based flow cytometry (reference value: 7.02%); assay type: functional
[11] = test system: Jurkat; test: Induction of apoptosis in human Jurkat cells assessed as late apoptotic cells level at 20 uM incubated for 48 hrs by annexin-V/FITC and propidium iodide staining based flow cytometry (reference value: 6.29%); assay type: functional
[12] = test system: Jurkat; test: Induction of apoptosis in human Jurkat cells assessed as necrotic cells level at 20 uM incubated for 48 hrs by annexin-V/FITC and propidium iodide staining based flow cytometry (reference value: 6.29%); assay type: functional
[13] = test system: Jurkat; test: Induction of apoptosis in human Jurkat cells assessed as viable cells level at 40 uM incubated for 48 hrs by annexin-V/FITC and propidium iodide staining based flow cytometry (reference value: 86.5%); assay type: functional
[14] = test system: Jurkat; test: Induction of apoptosis in human Jurkat cells assessed as early apoptotic cells level at 40 uM incubated for 48 hrs by annexin-V/FITC and propidium iodide staining based flow cytometry (reference value: 7.02%); assay type: functional
[15] = test system: Jurkat; test: Induction of apoptosis in human Jurkat cells assessed as late apoptotic cells level at 40 uM incubated for 48 hrs by annexin-V/FITC and propidium iodide staining based flow cytometry (reference value: 6.29%); assay type: functional
[16] = test system: Jurkat; test: Induction of apoptosis in human Jurkat cells assessed as necrotic cells level at 40 uM incubated for 48 hrs by annexin-V/FITC and propidium iodide staining based flow cytometry (reference value: 6.29%); assay type: functional
[17] = molecular target: T1, Apoptosis regulator Bcl-2; test: Inhibition of 5-FAM-tagged Bid-BH3 peptide binding to Bcl2 (unknown origin) at 100 uM by fluorescence polarization assay relative to untreated control

T1 sequence (P10415 whole entry): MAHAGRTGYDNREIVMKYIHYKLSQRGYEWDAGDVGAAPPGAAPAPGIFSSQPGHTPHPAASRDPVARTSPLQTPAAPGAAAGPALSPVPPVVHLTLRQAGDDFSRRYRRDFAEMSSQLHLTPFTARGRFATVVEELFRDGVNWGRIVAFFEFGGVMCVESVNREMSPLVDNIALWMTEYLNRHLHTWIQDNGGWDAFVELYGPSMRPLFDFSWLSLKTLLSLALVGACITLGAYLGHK

SMILES | Ki ([1]; read-out: Ki) | Ratio Ki [2] | Ratio Ki [3] | also measured
COc1ccc2c(c1)c(CC(=O)N[C@@H](Cc1ccc(Br)cc1)C(=O)NS(=O)(=O)c1ccc(Cl)c([N+](=O)[O-])c1)c(C)n2C(=O)c1ccc(Cl)cc1 | 0.59 µM | – | – | –
COc1ccc2c(c1)c(CC(=O)N[C@@H](Cc1ccc(OCc3ccccc3C#N)cc1)C(=O)NS(=O)(=O)c1ccc(Cl)c([N+](=O)[O-])c1)c(C)n2C(=O)c1ccc(Cl)cc1 | 0.67 µM | 2 to 3 | 5 to 6 | –
COc1ccc2c(c1)c(CC(=O)N[C@@H](CCSC)C(=O)NS(=O)(=O)c1ccc(Cl)c([N+](=O)[O-])c1)c(C)n2C(=O)c1ccc(Cl)cc1 | > 5 µM | – | – | –
COc1ccc2c(c1)c(CC(=O)N[C@@H](Cc1ccc(OCc3ccccc3)cc1)C(=O)NS(=O)(=O)c1ccc(Cl)c([N+](=O)[O-])c1)c(C)n2C(=O)c1ccc(Cl)cc1 | 0.52 µM | 2 to 3 | 5 to 6 | –
COc1ccc2c(c1)c(CC(=O)N[C@@H](Cc1ccccc1)C(=O)NS(=O)(=O)c1ccc(Br)cc1)c(C)n2C(=O)c1ccc(Cl)cc1 | > 5 µM | – | – | –
COc1ccc2c(c1)c(CC(=O)NCC(=O)NS(=O)(=O)c1ccc(Br)cc1)c(C)n2C(=O)c1ccc(Cl)cc1 | – | – | – | Ki [1]: Not Active
COc1ccc2c(c1)c(CC(=O)N[C@H](C(=O)NS(=O)(=O)c1ccc(Cl)c([N+](=O)[O-])c1)C(C)C)c(C)n2C(=O)c1ccc(Cl)cc1 | – | – | – | Ki [1]: Not Active
COc1cccc(COc2ccc(C[C@H](NC(=O)Cc3c(C)n(C(=O)c4ccc(Cl)cc4)c4ccc(OC)cc34)C(=O)NS(=O)(=O)c3ccc(Cl)c([N+](=O)[O-])c3)cc2)c1 | 0.48 µM | 2 to 3 | 5 to 6 | IC50 [6]: 31.7 µM; IC50 [7]: 35.9 µM; IC50 [8]: 36.2 µM
COc1ccc2c(c1)c(CC(=O)N[C@@H](Cc1ccc(OCc3ccc([N+](=O)[O-])cc3)cc1)C(=O)NS(=O)(=O)c1ccc(Br)cc1)c(C)n2C(=O)c1ccc(Cl)cc1 | 0.63 µM | 2 to 3 | 5 to 6 | –
COc1ccc(C[C@H](NC(=O)Cc2c(C)n(C(=O)c3ccc(Cl)cc3)c3ccc(OC)cc23)C(=O)NS(=O)(=O)c2ccc(Cl)c([N+](=O)[O-])c2)cc1 | > 5 µM | – | – | –
COc1ccc2c(c1)c(CC(=O)N[C@@H](Cc1ccc(OC(C)C)cc1)C(=O)NS(=O)(=O)c1ccc(Cl)c([N+](=O)[O-])c1)c(C)n2C(=O)c1ccc(Cl)cc1 | > 5 µM | – | – | –
COc1ccc2c(c1)c(CC(=O)N[C@@H](Cc1ccc(OCc3cccc(C)c3)cc1)C(=O)NS(=O)(=O)c1ccc(Cl)c([N+](=O)[O-])c1)c(C)n2C(=O)c1ccc(Cl)cc1 | 0.43 µM | 2 to 3 | 5 to 6 | Ki [4]: Not Active; Ki [5]: 0.49 µM; IC50 [6]: 28.6 µM; IC50 [7]: 30.3 µM; IC50 [8]: 38.8 µM
COc1ccc2c(c1)c(CC(=O)N[C@@H](C)C(=O)NS(=O)(=O)c1ccc(Cl)c([N+](=O)[O-])c1)c(C)n2C(=O)c1ccc(Cl)cc1 | – | – | – | Ki [1]: Not Active
COc1ccc2c(c1)c(CC(=O)N[C@@H](Cc1ccc(OCc3ccc(C#N)cc3)cc1)C(=O)NS(=O)(=O)c1ccc(Cl)c([N+](=O)[O-])c1)c(C)n2C(=O)c1ccc(Cl)cc1 | 0.47 µM | 2 to 3 | 5 to 6 | Ki [4]: Not Active; Ki [5]: 0.53 µM; IC50 [6]: 39.3 µM; IC50 [7]: 83.5 µM; IC50 [8]: 49.2 µM
COc1ccc2c(c1)c(CC(=O)N[C@@H](CC(C)C)C(=O)NS(=O)(=O)c1ccc(Cl)c([N+](=O)[O-])c1)c(C)n2C(=O)c1ccc(Cl)cc1 | > 5 µM | – | – | –
COc1ccc(C[C@H](NC(=O)Cc2c(C)n(C(=O)c3ccc(Cl)cc3)c3ccc(OC)cc23)C(=O)NS(=O)(=O)c2ccc(Br)cc2)cc1 | > 5 µM | – | – | –
COc1ccc2c(c1)c(CC(=O)N[C@@H](Cc1ccc(OCc3ccc(C)cc3)cc1)C(=O)NS(=O)(=O)c1ccc(Cl)c([N+](=O)[O-])c1)c(C)n2C(=O)c1ccc(Cl)cc1 | 0.56 µM | 2 to 3 | 5 to 6 | –
COc1ccc2c(c1)c(CC(=O)N[C@@H](Cc1ccccc1)C(=O)NS(=O)(=O)c1ccc(Cl)c([N+](=O)[O-])c1)c(C)n2C(=O)c1ccc(Cl)cc1 | > 5 µM | – | – | –
CCCOc1ccc(C[C@H](NC(=O)Cc2c(C)n(C(=O)c3ccc(Cl)cc3)c3ccc(OC)cc23)C(=O)NS(=O)(=O)c2ccc(Cl)c([N+](=O)[O-])c2)cc1 | 1.3 µM | – | – | –
COc1ccc2c(c1)c(CC(=O)N[C@@H](Cc1ccccc1)C(=O)NS(=O)(=O)c1ccccc1)c(C)n2C(=O)c1ccc(Cl)cc1 | – | – | – | Ki [1]: Not Active
COc1ccc2c(c1)c(CC(=O)NCC(=O)NS(=O)(=O)c1ccc(Cl)c([N+](=O)[O-])c1)c(C)n2C(=O)c1ccc(Cl)cc1 | – | – | – | Ki [1]: Not Active; inhibition [17]: 94%

More lines, main results first:

Ki ([1]; read-out: Ki) | Ratio Ki [2] | Ratio Ki [3] | SMILES | also measured
4.9 µM | – | – | CCC(C)[C@H](NC(=O)Cc1c(C)n(C(=O)c2ccc(Cl)cc2)c2ccc(OC)cc12)C(=O)NS(=O)(=O)c1ccc(Cl)c([N+](=O)[O-])c1 (some centres not stated) | –
0.51 µM | 2 to 3 | 5 to 6 | COc1ccc2c(c1)c(CC(=O)N[C@@H](Cc1ccc(OCc3ccc([N+](=O)[O-])cc3)cc1)C(=O)NS(=O)(=O)c1ccc(Cl)c([N+](=O)[O-])c1)c(C)n2C(=O)c1ccc(Cl)cc1 | –
0.56 µM | 2 to 3 | 5 to 6 | COc1ccc2c(c1)c(CC(=O)N[C@@H](Cc1ccc(OCc3ccc4ccccc4c3)cc1)C(=O)NS(=O)(=O)c1ccc(Cl)c([N+](=O)[O-])c1)c(C)n2C(=O)c1ccc(Cl)cc1 | –
0.44 µM | 2 to 3 | 5 to 6 | COc1ccc2c(c1)c(CC(=O)N[C@@H](Cc1ccc(OCc3cccc(C#N)c3)cc1)C(=O)NS(=O)(=O)c1ccc(Cl)c([N+](=O)[O-])c1)c(C)n2C(=O)c1ccc(Cl)cc1 | Ki [4]: Not Active; Ki [5]: 0.48 µM; IC50 [6]: 38.2 µM; IC50 [7]: 55.2 µM; IC50 [8]: 51.6 µM
0.53 µM | 2 to 3 | 5 to 6 | COc1ccc2c(c1)c(CC(=O)N[C@@H](Cc1ccc(OCc3ccccc3)cc1)C(=O)NS(=O)(=O)c1ccc(Br)cc1)c(C)n2C(=O)c1ccc(Cl)cc1 | –
2.9 µM | – | – | O=C(O)CSc1cc(NS(=O)(=O)c2ccc(Br)cc2)c2ccccc2c1O | Ki ([4]; read-out: Ki): 7.85 µM; Ki [5]: 0.18 µM
> 5 µM | – | – | COc1ccc2c(c1)c(CC(=O)N[C@@H](Cc1c[nH]c3ccccc13)C(=O)NS(=O)(=O)c1ccc(Cl)c([N+](=O)[O-])c1)c(C)n2C(=O)c1ccc(Cl)cc1 | –
0.45 µM | 2 to 3 | 5 to 6 | COc1ccc2c(c1)c(CC(=O)N[C@@H](Cc1ccc(OCc3ccccc3Br)cc1)C(=O)NS(=O)(=O)c1ccc(Cl)c([N+](=O)[O-])c1)c(C)n2C(=O)c1ccc(Cl)cc1 | Ki [4]: Not Active; Ki [5]: 0.52 µM; IC50 [6]: 36.1 µM; IC50 [7]: 34 µM; IC50 [8]: 41.5 µM
1.5 µM | – | – | Cc1ccc(S(=O)(=O)NC(=O)[C@H](Cc2ccccc2)N2C(=O)/C(=C/c3ccc(-c4ccccc4)cc3)SC2=S)cc1 | Ki ([4]; read-out: Ki): 1.3 µM; Ki [5]: 1.1 µM; IC50 [7]: 31.8 µM; IC50 [8]: 42.3 µM; Activity [9]: 70.7%; Activity [10]: 15.5%; Activity [11]: 13.6%; Activity [12]: 0.22%; Activity [13]: 65.5%; Activity [14]: 17.4%; Activity [15]: 16.8%; Activity [16]: 0.3%

— ChEMBL document CHEMBL4340551, “Design, synthesis and preliminary bioactivity studies of indomethacin derivatives as Bcl-2/Mcl-1 dual inhibitors” (Bioorg Med Chem, 2019)
